Assay results taken from ChEMBL document CHEMBL1144927, “Discovery of a novel and highly potent noncompetitive AMPA receptor antagonist” (2003).

Assays:
[1] = Anticonvulsant activity against audiogenic seizures in DBA/2 mice 30 min after intraperitoneal administration (clonic phase); format: functional; conditions: Mus musculus, ip, 0.5 h
Method in brief: (§1)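 DBA/2 mice, genetically susceptible to sound-induced seizures (8-12 g, 22-25 days old, either sex), were dosed ip in groups of 10 with vehicle or each dose. Dosing solution was freshly prepared in 50% DMSO/50% sterile 0.9% saline. Mice received auditory stimulation 30 min later and were scored for latency and incidence of seizure phases. ED50 per phase was fitted by Litchfield-Wilcoxon, with 95% confidence limits.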

[2] = Anticonvulsant activity against audiogenic seizures in DBA/2 mice 30 min after intraperitoneal administration (tonic phase); format: functional; conditions: Mus musculus, ip, 0.5 h; method in brief: as §1

Structure (SMILES) | ED50 [1] | ED50 [2]
COc1cc2c(cc1OC)C(c1ccc(N)cc1)=NNC(=O)C2 | 15 µmol/kg | 
COc1cc2c(cc1OC)C(c1ccc(F)cc1)N(C(C)=O)CC2 (stereo not given) | 36.8 µmol/kg | 18 µmol/kg
COc1cc2c(cc1OC)C(c1ccc(Br)cc1)N(C(C)=O)CC2 (stereo not given) | 43.1 µmol/kg | 16.5 µmol/kg
COc1cc2c(cc1OC)C(c1ccc([N+](=O)[O-])cc1)N(C(C)=O)CC2 (stereo not given) | > 100 µmol/kg | > 100 µmol/kg
COc1cc2c(cc1OC)C(c1ccc(Cl)cc1)N(C(C)=O)CC2 (stereo not given) | 4.2 µmol/kg | 2.4 µmol/kg
COc1cc2c(cc1OC)C(c1ccccc1)N(C(C)=O)CC2 (stereo not given) | 53.5 µmol/kg | 37.7 µmol/kg
COc1cc2c(cc1OC)C(c1ccc(N)cc1)N(C(C)=O)CC2 (stereo not given) | 32.1 µmol/kg | 21.1 µmol/kg
CC(=O)N1N=C(c2ccc(N)cc2)c2cc3c(cc2C[C@H]1C)OCO3 [TALAMPANEL] | 13.4 µmol/kg | 9.7 µmol/kg
